High-throughput results: PubChem, several laboratories
In the library only some 1.6% were active in any assay of this set; here they are far more common.
ADAM17 inh: inhibitors of human ADAM17; P78536; recombinant ADAM17, EDANS/DABCYL FRET peptide cleavage; inhibition, % at 6.95 µM; actives 0.83% (n = 370,000); AID 720648;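 active = inhibition above the mean of compounds lying between control limits plus 3 SD, set per campaign, cut at about 8.5% in these data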;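 also: 0% = DMSO-only wells as the low control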
Target sequence (P78536 215-824 limits assumed): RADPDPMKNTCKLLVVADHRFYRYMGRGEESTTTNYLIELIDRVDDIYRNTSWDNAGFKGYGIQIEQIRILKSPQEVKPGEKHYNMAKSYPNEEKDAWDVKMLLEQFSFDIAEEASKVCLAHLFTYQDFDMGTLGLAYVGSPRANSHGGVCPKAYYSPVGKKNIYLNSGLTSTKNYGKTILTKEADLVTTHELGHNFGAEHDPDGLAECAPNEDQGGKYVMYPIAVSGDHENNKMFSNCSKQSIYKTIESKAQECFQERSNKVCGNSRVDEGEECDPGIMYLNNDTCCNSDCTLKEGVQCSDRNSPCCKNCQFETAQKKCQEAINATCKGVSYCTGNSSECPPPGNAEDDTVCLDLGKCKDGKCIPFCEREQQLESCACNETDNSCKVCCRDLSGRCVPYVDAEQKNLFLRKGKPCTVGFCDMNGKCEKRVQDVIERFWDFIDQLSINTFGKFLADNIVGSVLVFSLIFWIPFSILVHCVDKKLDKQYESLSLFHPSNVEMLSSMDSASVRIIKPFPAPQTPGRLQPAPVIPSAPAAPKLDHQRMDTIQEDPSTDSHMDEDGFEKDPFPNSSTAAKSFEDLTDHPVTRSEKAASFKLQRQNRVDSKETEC
DDE Tn7 FP inh: inhibitors of Tn7 peptide binding to human fibrin DD(E). P02675. inhibition, % at 8.3 µM. actives 0.13% (n = 370,000). FP displacement of FITC-Tn7 peptide from fibrin DD(E); 0% = median of compound wells per plate;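 active = inhibition above the mean of compounds falling within the control limits plus 3 SD of them, cut at about 14% in these data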;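 also: 0% = plate median of compound wells and 100% = 10 µM Aha-Tn7 peptide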
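Assay system: human fibrin DD(E). Input: DD(E) 2 µM final. Medium: Tris buffer with calcium and detergent, pH 7.8. Compound dosing: single point at 8.3 µM. Timing: 10 min plus 3 h, room temperature. Technique: fluorescence polarization of the labelled Tn7 tracer. Read-out: percent inhibition. Replicates: singlicate testing.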
ADAM10 inh: inhibits human ADAM10. O14672. recombinant ADAM10, EDANS/DABCYL FRET peptide cleavage, 3 h. inhibition, % at 7 µM. actives 0.62% (n = 370,000). AID 720582;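 active = inhibition above a per-campaign cutoff equal to the mean of compounds falling between control-based bounds plus 3 SD, cut at about 20% in these data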;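 also: 0% = DMSO wells while the 100% control is not disclosed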
DDE Tn6 FP inh: DD(E)-Tn6 binding inhibition, primary FP screen; Fibrin DD(E) TRITC-Tn6 fluorescence polarization displacement; inhibition, % at 8.3 µM; actives 0.21% (n = 370,000);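 active = inhibition above a per-campaign cutoff: mean of compounds within control limits plus 3 SD, cut at about 15% in these data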;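 also: 0% = median of all compound wells on the plate and 100% = blocking peptide control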
MT1-MMP act inh: MT1-MMP (human) activation inhibition; HT1080 RFP-PRO-GFP cells, GFP/RFP ratio fluorescence, overnight; percent of plate control window, DMSO zero; actives 0.061% (n = 360,000); GFP/RFP ratio change, % at 20 µM;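 active = GFP/RFP ratio change of at least 30% with cell ATP level not reduced by more than half and red fluorescence within 50% of control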
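Material – HT1080 RFP-PRO-GFP cells · Control set – DMSO wells and RFP-L50D-GFP cells · Incubation – overnight cell settling, then overnight compound exposure, 37 °C, 5% CO2 · Compound dosing – single-point 20 µM compound, 1% DMSO · Read-out – GFP/RFP fluorescence ratio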
Tn7 DDE conf: confirmation of inhibitors of Tn7 binding to human fibrin DD(E); shares compounds with DDE Tn7 FP inh; FP displacement of TRITC-Tn7 peptide from DD(E); 0% set at plate's compound-well median; inhibition, % at 8.3 µM; actives 5% (n = 460);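 active = inhibition above the campaign cutoff, the mean of compounds within control limits plus 3 SD, cut at about 14% in these data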;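 also: 100% = median FP of high control wells holding Aha-Tn7 inhibitor peptide; displacers lower polarization since freed probe rises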
Tn7 DDE ctr: DD(E)-Tn7 binding inhibition, counter-screen. shares compounds with DDE Tn7 FP inh. fibrin DD(E), TRITC-Tn7 probe displacement, fluorescence polarization. inhibition, % at 8.3 µM. actives 3% (n = 460). AID 720633;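 active = inhibition above the cutoff, the mean of compounds lying between the control bounds plus 3 SD of those compounds, cut at about 17% in these data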;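 also: 0% = median of compound sample wells and 100% = excess unlabeled Aha-Tn7 peptide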
Starred values were filed as active, the others as inactive; i = inactive; . = not tested or not shown; ! = a repeat was not active.

SMILES | ADAM17 inh | DDE Tn7 FP inh | ADAM10 inh | DDE Tn6 FP inh | MT1-MMP act inh | Tn7 DDE conf | Tn7 DDE ctr
Cc1ccccc1S(=O)(=O)N(C)C[C@H]1OCc2cnnn2CCCC(=O)N([C@H](C)CO)C[C@@H]1C | -4.4 | 3.0 | -8.9 | 13.3 | . | . | .
C=CCN1C(C(=O)OC)CN(Cc2cn(Cc3ccc(OC)cc3)nn2)CCS1(=O)=O (configuration not stated) | -2.5 | -1.5 | -4.9 | -1.1 | . | . | .
O=C1CCC/C(=N/NC(=O)c2sc3ccccc3c2Cl)C1 | -9.5 | 43.9* | -15.5 | -1.6 | -136.0 | -4.7 | -5.3
Cc1ccccc1OCCC(=O)OCC(=O)Nc1ccc(C)c(S(=O)(=O)N2CCCCC2)c1 | 8.0 | -5.1 | 18.2 | -3.9 | -0.6 | . | .
O=C(O)CC(Sc1ccc(Cl)cc1)C(=O)Nc1ccccc1 (configuration not stated) | -2.2 | 0.7 | 1.4 | 2.4 | . | . | .
CC[C@H]1CN2CCc3cc(OC)c(OC)cc3C2C[C@@H]1C[C@H]1NCCc2cc(OC)c(OC)cc21 (some centres not stated) | -4.9 | 4.3 | -6.3 | -2.8 | -29.4 | . | .
O=c1[nH]c(-[n+]2ccc3ccccc3c2)c(/C=N/N=C(\[O-])c2ccccc2)s1 | -35.0 | 16.8* | -121.7 | -8.1 | -12.2 | -0.6 | -15.6
Cc1ccc(S(=O)(=O)N2C[C@@H](C)[C@]3(C2)[C@H](O)[C@H](OC(=O)NCc2ccco2)C[C@H]2C(=O)N(c4ccccc4)C(=O)[C@H]23)cc1 | 3.1 | -7.7 | -16.8 | 5.0 | -1.3 | . | .
CC(CCc1ccco1)NC(=O)Cn1ncc2c(=O)oc3ccccc3c21 (configuration not stated) | -0.4 | 15.0* | -6.0 | -5.8 | 7.8 | -0.2 | -4.3
Cc1cc(C)cc(NC(=O)N2CCN(Cc3ccc4c(c3)OCO4)CC2)c1 | -4.5 | 14.0* | 4.9 | -1.5 | 2.1 | 1.8 | 0.0
Cc1ccc([C@@H]2CC(=O)[C@@H]3CN(S(=O)(=O)c4ccc(C)cc4)[C@H](c4cccc5ccccc45)C[C@@H]3N2S(=O)(=O)c2ccc(Cl)cc2)cc1 | -2.2 | -7.4 | -5.8 | -3.1 | -0.2 | . | .
N=c1c2c(ccn1CCCc1ccccc1)Oc1ccc3ccccc3c1C2c1ccccc1 (configuration not stated) | 6.0 | 7.5 | 15.5 | -4.6 | . | . | .
CCc1c(-c2cccc(OC)c2)ncn1CCc1ccccc1OC | -4.5 | -1.5 | -9.6 | -4.4 | . | . | .
O=C(COC(=O)c1ccc(Cl)cc1)NCC1CCCCC1 | -1.9 | 14.8* | -0.2 | -1.2 | -1.4 | -2.6 | -5.1
COc1cc(C)c(Cl)c(C)c1S(=O)(=O)NCc1ccc2c(c1)OCO2 | -3.8 | 16.1* | 7.2 | 3.4 | 4.0 | -1.5 | -6.0
COCCN(C(=O)c1ccc(-c2ccc([N+](=O)[O-])cc2)o1)c1c(N)n(CC(C)C)c(=O)[nH]c1=O | -3.5 | 14.2* | -0.8 | -0.3 | 2.9 | 4.6 | 1.6
Cc1ccccc1NC(=O)CN1CCN(c2nc(-c3ccccc3)cs2)CC1 | 3.5 | -4.1 | 6.4 | -1.1 | . | . | .
COC(=O)[C@]12C[C@H](CC(=O)NCCC(C)C)C(=O)N(Cc3ccco3)C1=C[C@H](C(C)(C)C)O[C@@H]2C | 0.5 | -3.8 | 1.4 | -9.2 | . | . | .
C=CCC[C@H](Cc1ccc(F)cc1)C(=O)OC[C@H](Cc1c[nH]c2ccccc12)NC(=O)[C@@H](CC=C)CC(=O)N[C@@H](CO)Cc1ccccc1 | -4.3 | -0.8 | -2.3 | -5.3 | 2.2 | . | .
COC(=O)[C@H](C(C)C)N1Cc2nnn(Cc3ccc(C)cc3)c2-c2cc(F)ccc2S1(=O)=O | 2.7 | 2.3 | 8.0 | -2.7 | . | . | .
COC(=O)[C@H]1C[C@@]2(CC=C(C)C)c3ccccc3N(C(=O)OC(C)(C)C)[C@H]2N1C(=O)OC(C)(C)C | 1.1 | 8.0 | 12.1 | 7.4 | . | . | .
CCCCN(C)C(=O)c1cc2cc3ccc(OC)cc3nc2s1 | -169.6 | 14.5* | i | -1.6 | 2.9 | 4.2 | 4.6
O=C(c1cc(-c2ccc(O)cc2)on1)N1CCc2ccccc2C1 | 4.0 | 17.8* | 6.0 | -5.0 | 4.6 | 4.0 | -1.0
COC(=O)c1ccc(Cn2c(C)c(C(=O)NCc3ccc(C#N)cc3)sc2=O)o1 | -3.5 | 13.9* | -23.7 | -3.5 | 5.1 | 4.7 | -1.5
CCCCNc1cccc2c1S(=O)(=O)N[C@H](CC(C)C)CO2 | -0.7 | 4.9 | -6.1 | -0.7 | . | . | .
